Results taken from ChEMBL document CHEMBL4017524, “A Novel Arylurea Fatty Acid That Targets the Mitochondrion and Depletes Cardiolipin To Promote Killing of Breast Cancer Cells” (J Med Chem, 2017).
The source made the active and inactive calls. No cut-off for these calls is given here.

Legend:
[1] = system: MDA-MB-231; experiment: Cytotoxicity against human MDA-MB-231 cells assessed as ATP production at 10 uM after 24 hrs by CellTiter-Glo luminescent assay relative to control; type: functional
Summary of the method: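 MDA-MB-231 cells exposed to 10 µM for 24 h, then ATP formation measured and expressed relative to DMSO-treated control. Basal ATP per 7.5 x 10⁴ cells was recorded at 24 h. Mean±SEM from three separate experiments.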

[2] = system: MDA-MB-231; experiment: Cell cycle arrest in human MDA-MB-231 cells assessed as accumulation at sub-G1 phase at 10 uM after 24 hrs by propidium iodide staining based flow cytometric analysis (reference value: 1.4 +/- 0.03%); type: functional
[3] = system: MDA-MB-231; experiment: Cell cycle arrest in human MDA-MB-231 cells assessed as decrease in accumulation of G0G1 phase at 10 uM after 24 hrs by propidium iodide staining based flow cytometric analysis; type: functional
[4] = system: MDA-MB-231; experiment: Cell cycle arrest in human MDA-MB-231 cells assessed as decrease in accumulation of S phase at 10 uM after 24 hrs by propidium iodide staining based flow cytometric analysis; type: functional
[5] = system: MDA-MB-231; experiment: Cell cycle arrest in human MDA-MB-231 cells assessed as decrease in accumulation of G2M phase at 10 uM after 24 hrs by propidium iodide staining based flow cytometric analysis; type: functional
[6] = system: MDA-MB-231; experiment: Cytotoxicity against human MDA-MB-231 cells assessed as decrease in cell adherence at 40 uM after 48 hrs by crystal violet staining based assay; type: functional
[7] = system: MDA-MB-231; experiment: Cytotoxicity against human MDA-MB-231 cells assessed as decrease in cell viability at 40 uM after 48 hrs by crystal violet staining based assay; type: functional
[8] = system: MDA-MB-231; experiment: Induction of apoptosis in human MDA-MB-231 cells assessed as increase in caspases 3/7 activity at 10 uM after 24 hrs by Caspase-Glo assay relative to control; type: functional
Summary of the method: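 Executioner caspase-3/7 activity read after 24 h exposure at 10 µM and expressed relative to DMSO-treated control. Basal activity per 7.5 x 10⁴ cells was recorded. Mean±SEM of three separate experiments.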

[9] = system: MDA-MB-231; experiment: Induction of apoptosis in human MDA-MB-231 cells assessed as early apoptotic cells at 10 uM after 48 hrs by annexin VFITC/7AAD staining based flow cytometry (reference value: 6.6 +/- 1.4%); type: functional
Summary of the method: (§1)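 Annexin V-FITC/7AAD flow cytometry of cells after 48 h at 10 µM. Quadrants: E4 annexin V only (early apoptotic), E2 dual-stained (late apoptotic), E1 7AAD only, E3 unstained (viable). Compared with DMSO control. Mean±SEM from three experiments.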

[10] = system: MDA-MB-231; experiment: Induction of apoptosis in human MDA-MB-231 cells assessed as late apoptotic cells at 10 uM after 48 hrs by annexin VFITC/7AAD staining based flow cytometry (reference value: 5.9 +/- 0.9%); type: functional; summary of the method: as §1
[11] = system: MDA-MB-231; experiment: Induction of apoptosis in human MDA-MB-231 cells assessed as necrotic cells at 10 uM after 48 hrs by annexin VFITC/7AAD staining based flow cytometry (reference value: 1.5 +/- 0.2%); type: functional; summary of the method: as §1
[12] = system: MDA-MB-231; experiment: Induction of apoptosis in human MDA-MB-231 cells assessed as viable cells at 10 uM after 48 hrs by annexin VFITC/7AAD staining based flow cytometry (reference value: 86.2 +/- 2.3%); type: functional; details: MDA-MB-231, 48 h, read-out: Activity; summary of the method: as §1
[13] = system: T47D; experiment: Cytotoxicity against human T47D cells assessed as decrease in ATP production at 10 uM up to 72 hrs by CellTiter-Glo luminescent assay; type: functional, cell-based
[14] = system: MCF7; experiment: Cytotoxicity against human MCF7 cells assessed as decrease in ATP production at 10 uM up to 72 hrs by CellTiter-Glo luminescent assay; type: functional, cell-based
[15] = system: T47D; experiment: Induction of apoptosis in human T47D cells assessed as increase in caspases 3/7 activity at 10 uM after 48 hrs by Caspase-Glo assay; type: functional, cell-based
[16] = system: MCF7; experiment: Induction of apoptosis in human MCF7 cells assessed as increase in caspases 3/7 activity at 10 uM after 48 hrs by Caspase-Glo assay; type: functional, cell-based
[17] = system: MDA-MB-231; experiment: Induction of apoptosis in human MDA-MB-231 cells assessed as mitochondrial membrane disruption by measuring red to green fluorescence ratio at 10 uM after 24 hrs by JC-1 staining based microscopic method relative to control; type: functional
Summary of the method: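 Cells exposed for 24 h at 10 µM, then stained with the cationic dye JC-1. Red (aggregate, intact inner membrane) to green (monomer) fluorescence ratio expressed relative to DMSO control. Mean±SEM of three experiments.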

[18] = system: MDA-MB-231; experiment: Induction of apoptosis in human MDA-MB-231 cells assessed as mitochondrial membrane disruption at 10 uM after 6 hrs by JC-1/Hoechst 33342 staining based fluorescence microscopic assay; type: functional, cell-based
Summary of the method: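 Treatment with 10 µM or DMSO for 6 h. Cells were washed twice with serum-free medium, then incubated with JC-1 in serum-free medium at 37°C for 20 min. Hoechst 33342 nuclear counterstain, then fluorescence microscopy of green monomers versus red aggregates.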

[19] = system: MDA-MB-231; experiment: Induction of mitochondrial membrane disruption in human MDA-MB-231 cells assessed as mitochondrial cardiolipin level at 14 uM after 24 hrs relative to control; type: functional
[20] = system: MDA-MB-231; experiment: Induction of mitochondrial membrane disruption in human MDA-MB-231 cells assessed as mitochondrial phosphatidylglycerol level at 14 uM after 24 hrs relative to control; type: functional
[21] = system: MDA-MB-231; experiment: Induction of apoptosis in human MDA-MB-231 cells assessed as plasma membrane phospholipid phosphatidylcholine level per 1.05 X 10^7 cells at 14 uM after 24 hrs (reference value: 91 +/- 9 ug); type: functional
[22] = system: MDA-MB-231; experiment: Induction of mitochondrial membrane disruption in human MDA-MB-231 cells assessed as mitochondrial cardiolipin level at 14 uM after 24 hrs in presence of oleic acid; type: functional, cell-based
[23] = system: MDA-MB-231; experiment: Induction of mitochondrial membrane disruption in human MDA-MB-231 cells assessed as mitochondrial phosphatidylglycerol level at 14 uM after 24 hrs in presence of oleic acid; type: functional, cell-based
[24] = system: MDA-MB-231; experiment: Cytotoxicity against human MDA-MB-231 cells assessed as decrease in ATP production at 10 uM after 24 hrs in presence of Ca2+ chelator BAPTA-AM by CellTiter-Glo luminescent assay; type: functional, cell-based
Summary of the method: (§2)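 ATP formation read in MDA-MB-231 cells co-treated with BAPTA-AM (5 or 25 µM) or with cyclosporin A (10 or 20 µM).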

[25] = system: MDA-MB-231; experiment: Cytotoxicity against human MDA-MB-231 cells assessed as decrease in ATP production at 10 uM after 24 hrs in presence of mitochondrial permeability transition pore inhibitor cyclosporin A by CellTiter-Glo luminescent assay; type: functional, cell-based; summary of the method: as §2
[26] = system: MDA-MB-231; experiment: Cytotoxicity against human MDA-MB-231 cells assessed as decrease in cell viability at 40 uM after 48 hrs in presence of alpha-tocopherol by crystal violet staining based assay; type: functional
[27] = system: MDA-MB-231; experiment: Induction of reactive oxygen species in human MDA-MB-231 cells after 2 to 6 hrs by 2',7'-dichlorofluorescin dye based flow cytometric analysis; type: functional, cell-based
Summary of the method: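 Pro-oxidant stress followed by flow cytometry using 2',7'-dichlorofluorescin diacetate after 2-6 h of treatment in MDA-MB-231 cells.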

[28] = system: Mus musculus; experiment: Toxicity in Balb/c nude mouse assessed as change in body weight at 2.5 to 40 mg/kg, ip qd for 5 days; type: organism-based; details: in vivo, 120 h
Summary of the method: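 Balb/c mice given 2.5-40 mg/kg intraperitoneally for 5 days. Weight gain and other signs of toxicity were monitored.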

[29] = system: MDA-MB-231; experiment: Antitumor activity against human MDA-MB-231 cells xenografted in ip dosed Balb/c nu/nu mouse assessed as decrease in tumor volume administered once daily 6 days per week for 32 to 38 days; type: functional, organism-based
Summary of the method: (§3)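 Female nu/nu mice, 7 weeks old, n=5-8 per group. Each received 4x10⁵ cells in 100 µl by subcutaneous injection into the 4th mammary fat pad. Intraperitoneal dosing at graded doses. Body weights and tumour sizes were measured. Isolated tumour sections were stained for TUNEL (apoptosis) and Ki67 (proliferation), with DAPI nuclear stain.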

[30] = system: MDA-MB-231; experiment: Antitumor activity against human MDA-MB-231 cells xenografted in Balb/c nu/nu mouse assessed as TUNEL positive cells at 2.5 to 40 mg/kg, ip qd administered 6 days per week for 32 to 38 days; type: functional, organism-based; summary of the method: as §3
[31] = system: MDA-MB-231; experiment: Antitumor activity against human MDA-MB-231 cells xenografted in Balb/c nu/nu mouse assessed as decrease in Ki67 biomarkers at 2.5 to 40 mg/kg, ip qd administered 6 days per week for 32 to 38 days by […] immunohistochemical analysis; type: functional, organism-based; summary of the method: as §3
[32] = system: MDA-MB-231; experiment: Cytotoxicity against human MDA-MB-231 cells assessed as ATP production at 10 uM after 48 hrs by CellTiter-Glo luminescent assay relative to control; type: functional
[33] = system: MDA-MB-468; experiment: Cytotoxicity against human MDA-MB-468 cells assessed as decrease in ATP production at 10 uM up to 72 hrs by CellTiter-Glo luminescent assay; type: functional, cell-based
[34] = system: MDA-MB-468; experiment: Induction of apoptosis in human MDA-MB-468 cells assessed as increase in caspases 3/7 activity at 10 uM after 48 hrs by Caspase-Glo assay; type: functional, cell-based
[35] = system: MCF-10A; experiment: Cytotoxicity against human MCF10A cells assessed as decrease in ATP production at 10 to 20 uM after 48 hrs by CellTiter-Glo luminescent assay; type: cell-based
[36] = system: MDA-MB-231; experiment: Cytotoxicity against human MDA-MB-231 cells assessed as decrease in ATP production at 10 uM after 24 to 48 hrs by CellTiter-Glo luminescent assay; type: functional, cell-based
[37] = system: MDA-MB-231; experiment: Induction of apoptosis in human MDA-MB-231 cells assessed as increase in caspases 3/7 activity at 10 uM after 48 hrs by Caspase-Glo assay; type: functional, cell-based
[38] = system: MDA-MB-231; experiment: Induction of apoptosis in human MDA-MB-231 cells at 10 uM after 48 hrs by annexin VFITC/7AAD staining based flow cytometry; type: functional, cell-based; summary of the method: as §1
[39] = system: MDA-MB-231; experiment: Cell cycle arrest in human MDA-MB-231 cells at 10 uM after 24 hrs by propidium iodide staining based flow cytometric analysis

Compound: O=C(O)CCCCCCCCCCCCCCCNC(=O)Nc1ccc(Cl)c(C(F)(F)F)c1
- Activity [1]: 72%
- Activity [2]: 20%
- Activity [3]: Active
- Activity [4]: Active
- Activity [5]: Active
- Activity [6]: Active
- Activity [7]: Active
- Activity [8]: 203%
- Activity [9]: 11%
- Activity [10]: 20%
- Activity [11]: 5.9%
- viability at 10 µM [12]: 62.4%
- Activity [13]: Active
- Activity [14]: Active
- Activity [15]: Active
- Activity [16]: inactive
- Activity [17]: 32%
- Activity [18]: Active
- Activity [19]: 61%
- Activity [20]: 61%
- Activity [21]: 88 µg
- Activity [22]: inactive
- Activity [23]: inactive
- Activity [24]: Active
- Activity [25]: Active
- Activity [26]: Active
- Activity [27]: inactive
- Activity [28]: Non-Toxic
- Activity [29]: Dose-dependent effect
- Activity [30]: Active
- Activity [31]: Active
- Activity [32]: 30%
- Activity [33]: Active
- Activity [34]: inactive
- Activity [35]: Non-Toxic

Compound: O=C(O)CCCCCCCCCCCCCCCNC(=O)Nc1ccc(I)cc1
- Activity [36]: inactive
- Activity [17]: inactive

Compound: O=C(O)CCCCCCCCCCCCCCCNC(=O)Nc1ccccc1
- Activity [36]: inactive
- Activity [6]: inactive
- Activity [7]: inactive
- Activity [37]: inactive
- Activity [17]: inactive
- Activity [38]: inactive
- Activity [39]: inactive

Compound: CC(C)(C)c1ccc(NC(=O)NCCCCCCCCCCCCCCCC(=O)O)cc1
- Activity [36]: inactive
- Activity [17]: inactive

Compound: O=C(O)CCCCCCCCCCCCCCCNC(=O)Nc1ccc(Cl)c(Cl)c1
- Activity [36]: inactive
- Activity [6]: inactive
- Activity [7]: inactive
- Activity [37]: inactive
- Activity [17]: inactive
- Activity [38]: inactive
- Activity [39]: inactive

Compound: CCNC(=O)NCCCCCCCCCCCCCCCC(=O)O
- Activity [36]: inactive
- Activity [17]: inactive
- Activity [19]: inactive
- Activity [38]: inactive
- Activity [39]: inactive
